Experimental data: ChEMBL document CHEMBL5226322, “Harnessing the Role of HDAC6 in Idiopathic Pulmonary Fibrosis: Design, Synthesis, Structural Analysis, and Biological Evaluation of Potent Inhibitors” (J Med Chem, 2021)
Each block holds one molecule with its values, some of them ahead of it. Calls of active or inactive are those of the source. No cut-off for these calls is given here.

What was measured:
[1] = biological target: T1, Protein deacetylase HDAC6 (Homo sapiens, UniProt Q9UBN7); experiment: Inhibition of human recombinant HDAC6 using ZMAL (Z-(Ac)Lys-AMC) as fluorogenic substrate incubated for 120 mins by microplate reader assay
T1 sequence (Q9UBN7 whole entry): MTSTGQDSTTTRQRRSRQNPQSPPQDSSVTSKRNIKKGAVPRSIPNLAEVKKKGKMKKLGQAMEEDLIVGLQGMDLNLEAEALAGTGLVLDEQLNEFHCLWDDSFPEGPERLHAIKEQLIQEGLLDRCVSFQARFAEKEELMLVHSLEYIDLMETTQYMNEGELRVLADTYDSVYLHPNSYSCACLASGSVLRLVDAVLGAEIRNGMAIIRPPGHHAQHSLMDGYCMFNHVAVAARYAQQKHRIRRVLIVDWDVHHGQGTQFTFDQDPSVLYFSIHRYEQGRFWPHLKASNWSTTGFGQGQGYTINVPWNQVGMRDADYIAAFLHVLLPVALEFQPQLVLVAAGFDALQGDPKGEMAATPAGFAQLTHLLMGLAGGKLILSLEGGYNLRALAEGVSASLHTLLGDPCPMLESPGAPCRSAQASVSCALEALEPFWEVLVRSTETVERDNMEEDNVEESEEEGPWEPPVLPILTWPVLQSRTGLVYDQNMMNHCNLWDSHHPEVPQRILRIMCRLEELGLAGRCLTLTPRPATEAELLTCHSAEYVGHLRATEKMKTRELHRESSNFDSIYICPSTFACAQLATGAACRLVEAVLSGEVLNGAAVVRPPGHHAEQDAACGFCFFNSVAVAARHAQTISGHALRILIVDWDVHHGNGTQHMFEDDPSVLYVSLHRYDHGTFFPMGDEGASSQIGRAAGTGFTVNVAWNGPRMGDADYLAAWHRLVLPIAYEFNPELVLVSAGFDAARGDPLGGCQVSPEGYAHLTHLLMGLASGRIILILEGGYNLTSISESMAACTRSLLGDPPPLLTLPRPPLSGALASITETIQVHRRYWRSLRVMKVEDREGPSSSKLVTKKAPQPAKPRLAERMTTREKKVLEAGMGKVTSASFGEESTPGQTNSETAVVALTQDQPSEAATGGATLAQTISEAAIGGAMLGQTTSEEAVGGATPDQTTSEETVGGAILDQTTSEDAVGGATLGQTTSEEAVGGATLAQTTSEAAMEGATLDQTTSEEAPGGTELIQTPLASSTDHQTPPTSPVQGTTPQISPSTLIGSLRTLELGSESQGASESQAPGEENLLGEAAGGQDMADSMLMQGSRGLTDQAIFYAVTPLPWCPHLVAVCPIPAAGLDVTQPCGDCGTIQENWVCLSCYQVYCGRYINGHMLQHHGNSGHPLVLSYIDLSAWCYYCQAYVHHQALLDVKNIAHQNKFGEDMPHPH

[2] = biological target: T2, Histone deacetylase 1 (Homo sapiens, UniProt Q13547); experiment: Inhibition of human recombinant HDAC1 using ZMAL (Z-(Ac)Lys-AMC) as fluorogenic substrate incubated for 120 mins by microplate reader assay
[3] = biological target: T3, Protein deacetylase HDAC6 (Homo sapiens) (UniProt Q9UBN7); experiment: Inhibition of HDAC6 in human U87 cells assessed as increase in acetylation of alpha-tubulin at 5 uM incubated for 30 hrs by western blot analysis; assay type: cell-based
T3 sequence (whole entry): T1 sequence (Q9UBN7 whole entry)
Procedure, shortened: (§1)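 Whole lysates (35 μg) and acid-extracted histones (2 μg) run on SDS-PAGE and blotted for acetylated tubulin or acetyl-histone H3; GAPDH or H4 as loading controls.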

[4] = biological target: T2, Histone deacetylase 1; experiment: Inhibition of HDAC1 in human NB-4 cells assessed as increase in acetylation of histone H3 at 5 uM incubated for 30 hrs by western blot analysis; assay type: cell-based; procedure, shortened: as §1
[5] = biological target: T3, Protein deacetylase HDAC6 (Homo sapiens); experiment: Inhibition of HDAC6 in human NB-4 cells assessed as increase in acetylation of alpha-tubulin at 5 uM incubated for 30 hrs by western blot analysis; assay type: cell-based; procedure, shortened: as §1
[6] = biological target: T2, Histone deacetylase 1; experiment: Inhibition of HDAC1 in human U87 cells assessed as increase in acetylation of histone H3 at 5 uM incubated for 30 hrs by western blot analysis; assay type: cell-based; procedure, shortened: as §1
[7] = biological target: T3, Protein deacetylase HDAC6 (Homo sapiens); experiment: Inhibition of HDAC6 in human U2OS cells assessed as increase in acetylation of alpha-tubulin at 5 uM incubated for 30 hrs by western blot analysis; assay type: cell-based; procedure, shortened: as §1
[8] = biological target: T4, Histone deacetylase 8 (Homo sapiens, UniProt Q9BY41); experiment: Inhibition of human recombinant HDAC8 using FLUOR DE LYS fluorometric substrate pre-incubated for 15 mins and followed by substrate addition and measured after 60 mins by microplate reader assay
T4 sequence (Q9BY41 whole entry): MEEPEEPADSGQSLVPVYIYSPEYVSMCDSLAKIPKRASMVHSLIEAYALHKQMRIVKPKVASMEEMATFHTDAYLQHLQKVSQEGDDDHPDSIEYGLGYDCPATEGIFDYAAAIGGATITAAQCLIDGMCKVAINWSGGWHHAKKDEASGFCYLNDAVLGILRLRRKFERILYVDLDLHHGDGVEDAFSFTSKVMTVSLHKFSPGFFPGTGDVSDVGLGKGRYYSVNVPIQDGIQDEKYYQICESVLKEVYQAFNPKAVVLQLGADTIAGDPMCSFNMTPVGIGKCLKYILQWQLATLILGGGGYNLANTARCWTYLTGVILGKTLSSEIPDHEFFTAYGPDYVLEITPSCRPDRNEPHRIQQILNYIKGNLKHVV
Procedure, shortened: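 Recombinant human HDAC8 at 0.45 U/reaction with 0.5% DMSO; DMSO-only enzyme served as control. Enzyme preincubated 15 min with compound, then Fluor de Lys substrate added (50 μM final) for 1 h at 30 °C. Quenched with 2 μM TSA in Developer II for a further 1 h at 30 °C. Fluorescence read at ex 370/em 450 nm. IC50 from nonlinear dose-response fit.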

[9] = Inhibition of cell proliferation in IPF patient derived human Airway basal cell incubated for 14 days by MTT assay; assay type: functional, cell-based; details: 336 h
Procedure, shortened: (§2)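 IPF patient airway basal cell 3D organoid cultures (10⁴ cells in Matrigel, 1:1 BEGM/DMEM) treated 14 days at 1–50 nM, medium changed weekly. Proliferation read by colorimetric MTT on day 14. Mean ± SEM of triplicates, n=3; repeated-measures ANOVA/Friedman test. Reported IC50 is the mean of the count-based and MTT-based IC50s.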

[10] = test system: Airway basal cell; experiment: Inhibition of spheroid count in IPF patient derived human Airway basal cell assessed as reduction in sphere count at 20 to 50 nM incubated for 14 days by Bright-field microscopy analysis; assay type: functional, cell-based; details: dose 20-50 nM, time 14.0 day
Procedure, shortened: (§3)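 Airway basal cells from bronchial brushings of IPF patients, 10⁴ cells in Matrigel on transwell inserts with 1:1 BEGM/DMEM. Treated 14 days (1–50 nM per methods; 0.1–50 nM per legend), medium changed every 7 days.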

[11] = test system: Airway basal cell; experiment: Inhibition of cell proliferation in IPF patient derived human Airway basal cell at 20 to 50 nM incubated for 14 days by MTT assay; assay type: functional, cell-based; details: dose 20-50 nM, time 14.0 day; procedure, shortened: as §2
[12] = organism: Homo sapiens; experiment: Inhibition of broncho-sphere formation in IPF patient derived human lung organoid assessed as inhibition of 3D organoid formation at 0.1 to 50 nM incubated for 14 days by Bright-field microscopy analysis; assay type: functional; details: dose 0.1-50 nM, time 14.0 day; procedure, shortened: as §3
[13] = Inhibition of spheroid count in IPF patient derived human Airway basal cell incubated for 14 days by Bright-field microscopy analysis; assay type: functional, cell-based; procedure, shortened: as §3
[14] = test system: NIH3T3; experiment: Cytotoxicity in mouse NIH3T3 cells assessed as reduction in cell viability at 2 uM incubated for 24 hrs by neutral red uptake method based UV/visible spectrophotometer analysis; assay type: toxicity; details: nih3t3, 24 h
Procedure, shortened: (§4)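 NIH3T3 mouse fibroblasts grown in DMEM with 10% FCS, L-glutamine/pen-strep and non-essential amino acids (37 °C, 5% CO2). Exposed 24 h to compound diluted from a DMSO stock into medium. Viability measured by Neutral Red uptake: 3 h in NR medium, then acetic acid/ethanol desorb, absorbance at 540 nm. Student's t-test, p<0.05.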

[15] = test system: NIH3T3; experiment: Cytotoxicity in mouse NIH3T3 cells assessed as reduction in cell viability at 20 uM incubated for 24 hrs by neutral red uptake method based UV/visible spectrophotometer analysis; assay type: toxicity; details: nih3t3, 24 h; procedure, shortened: as §4
[16] = test system: NIH3T3; experiment: Cytotoxicity in mouse NIH3T3 cells assessed as reduction in cell viability at 1 uM incubated for 24 hrs by neutral red uptake method based UV/visible spectrophotometer analysis; assay type: toxicity; details: nih3t3, 24 h; procedure, shortened: as §4
[17] = test system: NIH3T3; experiment: Cytotoxicity in mouse NIH3T3 cells assessed as reduction in cell viability at 5 uM incubated for 24 hrs by neutral red uptake method based UV/visible spectrophotometer analysis; assay type: toxicity; details: nih3t3, 24 h
Procedure, shortened: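 NIH3T3 fibroblasts grown in DMEM with 10% FCS, L-glutamine/pen-strep and non-essential amino acids at 37 °C, 5% CO2. Monolayers exposed 24 h to compound diluted from a DMSO stock into medium. Neutral Red medium then added for 3 h at 37 °C. Dye extracted with acetic acid/ethanol desorb solution and absorbance read at 540 nm. Student's t-test, p<0.05.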

[18] = test system: NIH3T3; experiment: Cytotoxicity in mouse NIH3T3 cells assessed as reduction in cell viability at 7.5 uM incubated for 24 hrs by neutral red uptake method based UV/visible spectrophotometer analysis; assay type: toxicity; details: nih3t3, 24 h; procedure, shortened: as §4

T2 sequence (Q13547 whole entry): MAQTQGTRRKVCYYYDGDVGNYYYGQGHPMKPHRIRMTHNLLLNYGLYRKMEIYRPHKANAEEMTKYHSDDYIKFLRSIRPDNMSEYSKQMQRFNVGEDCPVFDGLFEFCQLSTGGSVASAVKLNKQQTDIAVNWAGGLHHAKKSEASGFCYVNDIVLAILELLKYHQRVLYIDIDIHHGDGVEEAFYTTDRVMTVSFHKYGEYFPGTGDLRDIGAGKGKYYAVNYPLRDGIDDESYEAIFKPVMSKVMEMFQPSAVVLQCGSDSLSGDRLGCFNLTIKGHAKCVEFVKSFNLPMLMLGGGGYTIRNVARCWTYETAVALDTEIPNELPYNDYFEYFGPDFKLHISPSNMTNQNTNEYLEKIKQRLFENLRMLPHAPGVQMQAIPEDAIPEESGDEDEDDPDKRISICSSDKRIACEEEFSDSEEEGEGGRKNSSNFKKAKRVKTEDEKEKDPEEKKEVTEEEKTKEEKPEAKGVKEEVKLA

- IC50 [1]: 0.152 µM
- IC50 [2]: 8.1 µM
Compound: CC(C)(C)OC(=O)N1CCC2(CC1)c1ccccc1N(Cc1ccc(C(=O)NO)cc1)C2c1cccnc1 (racemic)

- IC50 [1]: 0.166 µM
- IC50 [2]: 18.7 µM
Compound: CC1(C)c2ccccc2N(Cc2ccc(C(=O)NO)cc2)C1c1ccccc1 (racemic)

- IC50 [1]: 0.0672 µM
- IC50 [2]: 5.32 µM
Compound: COc1ccc2c(c1)C(C)(C)C(c1cccnc1)N2Cc1ccc(C(=O)NO)cc1 (racemic)

Compound: CC1(C)c2ccccc2N(Cc2ccc(C(=O)NO)cc2)[C@H]1c1cccnc1
- IC50 [1]: 0.0906 µM
- IC50 [2]: 16.2 µM

Compound: CN1CCC2(CC1)c1ccccc1N(Cc1ccc(C(=O)NO)cc1)C2c1cccc(Cl)c1 (racemic)
- IC50 [1]: 0.111 µM
- IC50 [2]: 8.1 µM

Compound: CN1CCC2(CC1)c1ccccc1N(Cc1ccc(C(=O)NO)cc1)C2c1ccc(Cl)cc1 (racemic)
- IC50 [1]: 0.165 µM
- IC50 [2]: 3.65 µM

Compound: CN1CCC2(CC1)c1ccccc1N(Cc1ccc(C(=O)NO)cc1)C2c1ccc(F)cc1 (racemic)
- inhibition [3]: Active
- inhibition [4]: inactive
- inhibition [5]: Active
- inhibition [6]: inactive
- IC50 [1]: 0.142 µM
- IC50 [2]: 6.16 µM

- inhibition [3]: Active
- inhibition [4]: inactive
- inhibition [7]: Active
- inhibition [5]: Active
- IC50 [8]: 4.64 µM
- inhibition [6]: inactive
- IC50 [1]: 0.0611 µM
- IC50 [2]: 10.8 µM
- IC50 [13]: 0.00435 µM
Compound: CC1(C)c2ccccc2N(Cc2ccc(C(=O)NO)cc2)C1c1ccncc1 (racemic)
- IC50 [9]: 0.00497 µM
- inhibition [10]: Active
- inhibition [11]: Active
- inhibition [12]: Dose-Dependent Effect

Compound: CN1CCC2(CC1)c1ccccc1N(Cc1ccc(C(=O)NO)cc1)C2c1ccccc1 (racemic)
- inhibition [3]: Active
- inhibition [4]: inactive
- inhibition [5]: Active
- IC50 [9]: 0.000154 µM
- inhibition [6]: inactive
- inhibition [10]: Active
- inhibition [11]: Active
- IC50 [1]: 0.0732 µM
- inhibition [12]: Dose-Dependent Effect
- IC50 [2]: 4.29 µM
- IC50 [13]: 0.00255 µM

Compound: CC1(C)c2ccccc2N(Cc2ccc(C(=O)NO)cc2)[C@@H]1c1cccnc1
- IC50 [1]: 0.0713 µM
- IC50 [2]: 3.38 µM

Compound: O=C(CCCCCCC(=O)Nc1ccccc1)NO [VORINOSTAT]
- Activity [14]: 62%
- Activity [15]: 7%
- Activity [16]: 83%
- Activity [17]: 31%
- Activity [18]: 22%

- IC50 [1]: 0.811 µM
- IC50 [2]: 6.32 µM
Compound: CC1(C)c2ccccc2N(Cc2ccc(C(=O)NO)s2)C1c1cccnc1 (racemic)

- IC50 [1]: 0.616 µM
- IC50 [2]: 1.63 µM
Compound: CC1(C)c2ccccc2N(Cc2ccc(OCCCC(=O)NO)cc2)C1c1cccnc1 (racemic)

Compound: CN1CCC2(CC1)c1ccccc1N(Cc1ccc(C(=O)NO)cc1)C2c1cccnc1 (racemic)
- IC50 [1]: 0.112 µM
- IC50 [2]: 7.6 µM
